One compound from ChEMBL document CHEMBL4390679 (J Med Chem, 2019) can be followed below.

The structures appear in SMILES notation. Starred links: 1 amine or outer side, 2 acyl side, 3 side chain; linkers in the order of their positions; H or OH if unused. Positions of bridges follow the written chain, without caps; N, C: chain ends. Non-standard residues stand in square brackets, D forms with d. Residues, ends and D or L forms follow the SMILES beside them. X1 = O=C(CN(CCCO)[*:1])[*:2] Where only a bound is given, the exact number is not on record here.

The target of data set [1] is T1, Oxytocin receptor (Homo sapiens, UniProt P30559).
T1 sequence (P30559 whole entry): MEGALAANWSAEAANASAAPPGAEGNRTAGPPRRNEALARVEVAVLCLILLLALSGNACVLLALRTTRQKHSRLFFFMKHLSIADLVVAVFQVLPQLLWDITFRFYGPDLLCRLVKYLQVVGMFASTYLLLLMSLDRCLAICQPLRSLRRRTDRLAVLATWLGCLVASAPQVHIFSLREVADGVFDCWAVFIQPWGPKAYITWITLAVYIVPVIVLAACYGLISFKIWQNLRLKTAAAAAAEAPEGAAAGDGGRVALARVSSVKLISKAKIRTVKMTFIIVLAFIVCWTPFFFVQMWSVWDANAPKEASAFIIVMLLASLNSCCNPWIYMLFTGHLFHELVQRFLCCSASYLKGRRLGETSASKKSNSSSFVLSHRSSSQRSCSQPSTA
Kind of data set: Agonist activity at recombinant human OTR expressed in HEK293 cells assessed as increase in intracellular calcium level measured at 3 secs interval for 5 mins by fura-2/AM dye based micro spectrofluorometric method. Type of data set: functional, cell-based. Background: A change in cytosolic calcium serves as a functional read-out for many receptors and channels.

Data set [2] concerns the target T1, Oxytocin receptor. Kind of data set: Displacement of [3H]OT from recombinant human OTR expressed in HEK293 cell membranes measured after 1 hr. (In general: Displacement assays read how much labelled ligand stays bound in the presence of the test substance.)
In data set [3] the target is Vasopressin V1a receptor (Homo sapiens, UniProt P37288). The data set can be described thus: Agonist activity at recombinant human V1a receptor expressed in HEK293 cells assessed as increase in intracellular calcium level measured at 3 secs interval for 5 mins by fura-2/AM dye based micro spectrofluorometric method. The format is cell-based.
Data set [4] addresses T2, Vasopressin V1b receptor (Homo sapiens, UniProt P47901).
T2 sequence (P47901 whole entry): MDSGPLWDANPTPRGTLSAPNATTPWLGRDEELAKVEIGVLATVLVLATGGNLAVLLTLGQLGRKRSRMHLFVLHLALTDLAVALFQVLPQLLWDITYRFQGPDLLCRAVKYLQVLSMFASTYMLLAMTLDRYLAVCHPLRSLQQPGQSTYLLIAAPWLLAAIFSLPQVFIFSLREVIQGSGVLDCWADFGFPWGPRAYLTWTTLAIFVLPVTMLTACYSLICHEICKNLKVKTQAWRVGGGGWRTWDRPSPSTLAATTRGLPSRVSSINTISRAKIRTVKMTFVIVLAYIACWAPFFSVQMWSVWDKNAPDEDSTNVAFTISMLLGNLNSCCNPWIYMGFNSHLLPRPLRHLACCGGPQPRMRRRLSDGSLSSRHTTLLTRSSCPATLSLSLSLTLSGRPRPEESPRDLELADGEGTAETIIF
The data set can be described thus: Agonist activity at recombinant human V1b receptor expressed in HEK293 cells assessed as increase in intracellular calcium level measured at 3 secs interval for 5 mins by fura-2/AM dye based micro spectrofluorometric method. The format is cell-based.

The species entered for data set [5] is Homo sapiens. The data set can be described thus: Selectivity ratio of EC50 for recombinant human V1a receptor expressed in HEK293 cells to EC50 for recombinant human OTR expressed in HEK293 cells. Type of data set: cell-based. Put shortly:
(§1)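 Agonist response measured in HEK-293 cells stably expressing human OTR, V1aR or V1bR, loaded with 1 µM fura-2/AM for 30 min at 37 °C, washed in HEPES-buffered saline pH 7.4. F340/F380 ratio read every 3 s for 5 min at 37 °C, normalized to baseline and to maximal OT (OTR) or AVP (V1aR, V1bR) response; EC50 taken from these curves. n = 3, 20 cells per dish.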

For data set [6], the species on record is Homo sapiens. Kind of data set: Selectivity ratio of EC50 for recombinant human V1b receptor expressed in HEK293 cells to EC50 for recombinant human OTR expressed in HEK293 cells. Type of data set: cell-based. Put shortly: as §1
Data set [7] has as its system Mus musculus. Kind of data set: Cognition enhancing effect in CD38 knock out Slc:ICR mouse sire model of autism spectrum disorder assessed as latency time to retrieve pups by sires at 100 ng/ml, ip administered as single dose measured after 30 mins by parental retrieval test (reference value: 600 sec). The format is functional.
The subject of data set [8] is Mus musculus. The data set can be described thus: Cognition enhancing effect in CD38 knock out Slc:ICR mouse sire model of autism spectrum disorder assessed as latency time to retrieve pups by sires at 100 ng/ml, ip administered as single dose measured after 5 hrs by parental retrieval test (reference value: 233 +/- 68 sec). The format is functional.
The subject of data set [9] is Mus musculus. The data set can be described thus: Cognition enhancing effect in CD38 knock out Slc:ICR mouse sire model of autism spectrum disorder assessed as latency time to retrieve pups by sires at 100 ng/ml, ip administered as single dose measured after 12 hrs by parental retrieval test (reference value: 233 +/- 68 sec). The format is functional.
Data set [10] relates to Mus musculus. Kind of data set: Cognition enhancing effect in CD38 knock out Slc:ICR mouse sire model of autism spectrum disorder assessed as latency time to retrieve pups by sires at 100 ng/ml, ip administered as single dose measured after 24 hrs by parental retrieval test (reference value: 233 +/- 68 sec). The format is functional.
Data set [11] has as its system Mus musculus. The data set can be described thus: Antidepressant-like activity in CD38KOCC Slc:ICR mouse model of autism spectrum disorder assessed as immobility time at 100 ng/ml, ip administered as single dose for 30 mins prior to testing measured for last 4 mins of 6 mins test by tail suspension test (reference value: 74.2 +/- 2.9 sec). Type of data set: functional.

Data set [12] relates to Mus musculus. The data set can be described thus: Cognition enhancing effect in CD38KOCC Slc:ICR mouse model of autism spectrum disorder assessed as sucrose consumption over water at 100 ng/ml, ip administered as single dose measured after 60 mins relative to control (reference value: 0.46 +/- 0.04). Type of data set: functional.
Data set [13] deals with Mus musculus. Kind of data set: Cognition enhancing effect in CD38KOCC Slc:ICR mouse model of autism spectrum disorder assessed as sucrose consumption over water at 100 ng/ml, ip administered as single dose measured after 24 hrs relative to control (reference value: 0.46 +/- 0.04). Type of data set: functional.
The nature of data set [14]: Plasma concentration in Slc:ICR mouse at 100 ng/g, iv measured immediately by LC-MS/MS analysis. Type of data set: ADME, organism-based. As to conditions: in vivo. Put shortly:
(§2)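 Male ICR mice (30 g) were given 100 ng/g i.v. via the tail vein. Blood was taken by cardiac puncture immediately and at 5, 15 and 30 min; CSF was taken at 30 min or 12 h. Plasma was deproteinized with acetonitrile/methanol 1:1 containing [13C6,15N]OT internal standard and analysed by LC-MS/MS (C8 column, SRM).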

Data set [15] in a line: Half life in Slc:ICR mouse plasma during fast phase at 100 ng/g, iv measured for 15 mins by LC-MS/MS analysis. The format is ADME, organism-based. The procedure, abridged: as §2
Data set [16] can be described thus: Half life in Slc:ICR mouse plasma during slow phase at 100 ng/g, iv measured for 15 to 60 mins by LC-MS/MS analysis. The format is ADME, organism-based. Put shortly:
as §2

The nature of data set [17]: Drug level in Slc:ICR mouse cerebrospinal fluid at 100 ng/g, iv measured after 30 mins by LC-MS/MS analysis. The format is ADME, organism-based. The conditions noted are these: in vivo, 0.5 h, BLD = below limit of detection. Put shortly: as §2
Data set [18] can be described thus: Drug level in Slc:ICR mouse cerebrospinal fluid at 100 ng/g, iv measured after 12 hrs by LC-MS/MS analysis. Type of data set: ADME, organism-based. As to conditions: in vivo, 12 h, BLD = below limit of detection. The procedure, abridged: as §2
A short description of data set [19]: Stability in mouse plasma assessed as parent compound remaining at 50 ng/ml measured after 2 hrs by LC-MS/MS analysis. The format is ADME, cell-free. The conditions noted are these: read-out: Stability. The procedure, abridged:
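Pooled mouse plasma spiked to a final 50 ng/mL was incubated at 37 °C for 1–120 min, quenched with acetonitrile/methanol 1:1 plus internal standard, and analysed by LC-MS/MS. Percent of the initial concentration was calculated; 85–115% was taken as acceptable.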

The target of data set [20] is T3, Oxytocin receptor (Homo sapiens) (UniProt P30559).
T3 sequence (whole entry): T1 sequence (P30559 whole entry)
The data set can be described thus: Displacement of [3H]OT from recombinant human OTR expressed in HEK293 cell membranes assessed as association rate constant for [3H]OT binding. The procedure, abridged:
(§3)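 Membranes from HEK-293 cells stably expressing human OTR (5 µg/well) in 50 mM Tris, 10 mM MgCl2, 0.1% BSA, pH 7.4. [3H]OT added at 200 pM, 500 pM and 1 nM; bound and free separated by rapid filtration at multiple time points to build association curves. Kon and Koff fitted; t1/2 from Koff = ln2/t1/2. Two experiments, each in duplicate.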

In data set [21] the target is T3, Oxytocin receptor (Homo sapiens). Kind of data set: Displacement of [3H]OT from recombinant human OTR expressed in HEK293 cell membranes assessed as dissociation rate constant for [3H]OT binding. The procedure, abridged: as §3
The target is the same in data set [22]. Kind of data set: Displacement of [3H]OT from recombinant human OTR expressed in HEK293 cell membranes assessed as dissociation half life for [3H]OT binding. The procedure, abridged: as §3
Data set [23] has as its system Mus musculus. The data set can be described thus: Antidepressant-like activity in CD38KOCC Slc:ICR mouse model of autism spectrum disorder assessed as immobility time at 100 ng/ml, ip administered as single dose for 24 hrs prior to testing measured for last 4 mins of 6 mins test by tail suspension test (reference value: 56.5 +/- 18.8 sec).

Vasopressin V1a receptor, sequence (P37288 whole entry): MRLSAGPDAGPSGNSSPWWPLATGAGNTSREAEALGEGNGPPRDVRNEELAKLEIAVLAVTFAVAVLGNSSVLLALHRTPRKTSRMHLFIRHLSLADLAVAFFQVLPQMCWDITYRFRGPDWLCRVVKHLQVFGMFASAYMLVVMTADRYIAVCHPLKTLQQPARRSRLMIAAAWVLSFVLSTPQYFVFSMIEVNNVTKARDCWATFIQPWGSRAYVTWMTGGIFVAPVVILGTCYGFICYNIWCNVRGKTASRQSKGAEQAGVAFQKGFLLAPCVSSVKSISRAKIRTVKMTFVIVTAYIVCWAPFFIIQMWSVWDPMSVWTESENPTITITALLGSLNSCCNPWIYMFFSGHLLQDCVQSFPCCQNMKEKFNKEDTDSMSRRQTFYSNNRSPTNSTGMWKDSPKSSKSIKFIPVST

As to `CC[C@H](C)[C@@H]1NC(=O)[C@H](Cc2ccc(O)cc2)NC(=O)[C@@H](N)CSSC[C@@H](C(=O)N(CCCO)CC(=O)N[C@@H](CC(C)C)C(=O)NCC(N)=O)NC(=O)[C@H](CC(N)=O)NC(=O)[C@H](CCC(N)=O)NC1=O` (H-CYIQNC[X1]LG-NH2; disulfide 1-6), the EC50 (in general, the concentration at which the effect is half-maximal) was 0.031 nM in [1], over 10 nM in data set [3] and over 10 nM in [4]. In addition, in data set [2], the Ki (commonly a measure of affinity in units of concentration, obtained from inhibition or displacement) was 1.4 nM. The Ratio EC50 in [5] was over 323; in data set [6], over 322. The Time in [7] stood at 346 s; in data set [8], 293 s; in data set [9], 386 s; in data set [10], 100 s; in data set [11], 151.83 s; in [23], 157.3 s. Further, the Ratio is listed as 0.72 in [12] and 0.67 in data set [13]. The compound also registered a Cp in [14] of 108 ng/mL. Besides, the results for the half-life in data set [15] and in [16] were 3.1 min and 4.23 min, respectively. The Drug uptake entry in data set [17] and in [18] was “Bld” in each case. In data set [19], the remaining at 2 h, 50 ng/ml fell in the range of 85 to 115%. Also, the K in data set [20] was 7.47 ×10⁶ /M/min; in data set [21] it was 0.0175 min⁻¹. Further, the T1/2 in data set [22] turned out to be 36.6 min.
